Experimental data from ChEMBL document CHEMBL1158074, “Cytotoxic constituents from the formosan soft coral Clavularia inflata var. luzoniana” (J Nat Prod, 2006).
Values after ≈ are worked out from the molar mass of the structure shown. Active and inactive are the calls of the source. The rule behind the calls is not given here.

Experiments:
P388 = experiment: Cytotoxicity against mouse P388 cells; assay type: functional; conditions: for EC50: read-out: ED50 (the source's name)
Summary of the method: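 P-388 mouse lymphocytic leukemia cells were provided by an academic laboratory at the University of Illinois at Chicago. Activity is expressed as an ED50.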

HT-29 = experiment: Cytotoxicity against human HT 29 cells; assay type: functional, cell-based
Summary of the method: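 HT-29 human colon adenocarcinoma cells were obtained from the American Type Culture Collection. The value is reported as an ED50.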

Structure (SMILES) | EC50 (P388) | EC50 (HT-29; read-out: ED50 (the source's name)) | Activity (P388) | Activity (HT-29) | EC50 (HT-29; read-out: EC50)
C=C1[C@@H]2[C@@H](OC(C)=O)OC=C([C@H](OC(C)=O)[C@@H](C=C(C)C)OC(C)=O)[C@H]2CC/C(C)=C/[C@H](OC(=O)c2ccccc2)[C@H]1O | 0.5 µg/mL (≈ 0.838 µM) | 1.2 µg/mL (≈ 2.01 µM) | – | – | –
C=C1CC[C@H]2[C@@H]([C@H]3C(C)=CC[C@@]13OO)C2(C)C | – | – | inactive | inactive | –
C=C1CC/C=C(\C)C/C=C2/[C@H](C(C)C)CC[C@@]2(C)CC1=O | 0.6 µg/mL (≈ 2.09 µM) | – | – | – | 2.8 µg/mL (≈ 9.77 µM)
C=C1CC/C=C(\C)C/C=C2/[C@H](C(C)C)CC[C@@]2(C)C[C@@H]1O | 3.6 µg/mL (≈ 12.5 µM) | – | – | inactive | –
CC(=O)C(O)C[C@@H]1[C@@H]([C@@H]2[C@H]3CC[C@@]23C)C1(C)C (stereo partly specified) | – | – | inactive | inactive | –
C=C1CC/C=C(\C)C/C=C2/[C@H](C(C)C)[C@@H](O)C[C@@]2(C)CC1=O | 1.5 µg/mL (≈ 4.96 µM) | – | – | inactive | –
C=C1CC[C@H]2[C@@H]([C@@H]3[C@@H]1C[C@@H](O)[C@@]3(C)O)C2(C)C | – | – | inactive | inactive | –
CC1(C)[C@@H]2[C@@H]3[C@H](C[C@@H](O)[C@@]3(C)O)[C@@](C)(O)CC[C@@H]21 | – | – | inactive | inactive | –
